≈ marks a conversion by molar mass, not a printed value.

One may read the MIC as the least concentration at which growth counts as inhibited. The Km is the concentration of substrate that gives half-maximal velocity. By kcat is commonly meant the maximal rate divided by the concentration of active sites.

In experiment [1] the test system is Citrobacter freundii. The experiment in a line: Antibacterial activity against Citrobacter freundii KHM243 clinical isolate by microdilution method. It is filed as functional.
Experiment [2] relates to Escherichia coli. Kind of experiment: Antibacterial activity against Escherichia coli JM109 harboring recombinant pKHM-1 by microdilution method. It is filed as functional. (In general: In broth dilution the organism is exposed to a series of concentrations in liquid medium.)
Experiment [3] relates to Escherichia coli. The experiment in a line: Antibacterial activity against Escherichia coli K-12 W1895 by microdilution method. It is filed as functional. The method in brief: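 Microdilution β-lactam MICs in E. coli K-12 W1895, the conjugation recipient. Transconjugants carrying the natural blaKHM-1 plasmid were selected on Penassay agar with rifampin (200 μg/ml) and moxalactam (16 μg/ml).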

The subject of experiment [4] is Escherichia coli. Conditions: JM109.
Experiment [5] deals with Escherichia coli. Kind of experiment: Antibacterial activity against Escherichia coli K-12 W1895 transconjugant harboring pCF243 by microdilution method. It is filed as functional.
Experiment [6] deals with Escherichia coli. The experiment in a line: Antibacterial activity against Escherichia coli JM109 by microdilution method. It is filed as functional. The essentials: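 Microdilution β-lactam susceptibility in E. coli JM109, the host strain for recombinant plasmids such as the pHSG396-based blaKHM-1 clone.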
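Wherever Km is given: Beta-lactamase KHM-1 expressed in Escherichia coli JM109 carrying recombinant pKHM-1, hydrolysis of substrate followed by UV-visible spectrophotometry.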
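Wherever kcat is given: Beta-lactamase KHM-1 expressed in Escherichia coli JM109 carrying recombinant pKHM-1, hydrolysis of substrate followed by UV-visible spectrophotometry.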

As for `CO/N=C(\C(=O)N[C@@H]1C(=O)N2C(C(=O)O)=C(COC(C)=O)CS[C@H]12)c1csc(N)n1` [CEFOTAXIME], the minimal inhibitory concentration (MIC) in experiment [1] was 64 mg/L (≈ 141 µM); in experiment [2] it was 128 mg/L; in experiment [3], 0.008 mg/L (≈ 0.0176 µM); in experiment [5] it was above 512 mg/L; in experiment [6] it was 0.004 mg/L (≈ 0.00878 µM). In experiment [4], the Michaelis constant (Km) turned out to be 13 µM. For the same molecule, in experiment [4], the kcat worked out at 2180 s⁻¹.

Turning to `NC(=O)OC[C@@H]1[C@H](NC(=O)/C(=N\OCC(=O)O)c2csc(N)n2)C(=O)N1S(=O)(=O)O` [CARUMONAM], the minimal inhibitory concentration (MIC) stood at 0.25 mg/L (≈ 0.536 µM) in experiment [1]; 0.063 mg/L in experiment [2]; 0.031 mg/L (≈ 0.0665 µM) in experiment [3]; 0.125 mg/L (≈ 0.268 µM) in experiment [5]; 0.031 mg/L (≈ 0.0665 µM) in experiment [6].

For `CCN1CCN(C(=O)N[C@@H](C(=O)N[C@]2(OC)C(=O)N3C(C(=O)O)=C(CSc4nnnn4C)CS[C@@H]32)[C@H](C)O)C(=O)C1=O` [CEFBUPERAZONE], the minimal inhibitory concentration (MIC) in experiment [1] is 128 mg/L (≈ 204 µM); in experiment [2], 512 mg/L; in experiment [3] it was 0.063 mg/L (≈ 0.1 µM); in experiment [5], 256 mg/L (≈ 408 µM); in experiment [6] it was 0.031 mg/L (≈ 0.0494 µM).

With `CO[C@@]1(NC(=O)C2SC(=C(C(N)=O)C(=O)O)S2)C(=O)N2C(C(=O)O)=C(CSc3nnnn3C)CS[C@@H]21` (stereo partly specified) [CEFOTETAN], the MIC in experiment [1] is 128 mg/L (≈ 222 µM); in experiment [2], above 512 mg/L; in experiment [3], 0.125 mg/L (≈ 0.217 µM); in experiment [5] it was 512 mg/L (≈ 889 µM); in experiment [6] it was 0.031 mg/L (≈ 0.0539 µM).

As to `CO[C@@]1(NC(=O)CSC(F)F)C(=O)N2C(C(=O)O)=C(CSc3nnnn3CCO)CO[C@@H]21` [FLOMOXEF], the MIC in experiment [1] came to 64 mg/L (≈ 129 µM); in experiment [2], 128 mg/L; in experiment [3] it was 0.031 mg/L (≈ 0.0624 µM); in experiment [5], 256 mg/L (≈ 516 µM); in experiment [6], 0.031 mg/L (≈ 0.0624 µM).

For the molecule `CO[C@@]1(NC(=O)CSCC#N)C(=O)N2C(C(=O)O)=C(CSc3nnnn3C)CS[C@@H]21` [CEFMETAZOLE], the minimum inhibitory concentration (MIC) in experiment [1] is 512 mg/L (≈ 1090 µM); in experiment [2], above 512 mg/L; in experiment [3], 0.5 mg/L (≈ 1.06 µM); in experiment [5], 512 mg/L (≈ 1090 µM); in experiment [6], 0.25 mg/L (≈ 0.53 µM).

On to `CO[C@@]1(NC(=O)CSC[C@@H](N)C(=O)O)C(=O)N2C(C(=O)O)=C(CSc3nnnn3C)CS[C@@H]21` [CEFMINOX], for which the MIC is 512 mg/L (≈ 985 µM) in experiment [1]; 512 mg/L in experiment [2]; 0.125 mg/L (≈ 0.241 µM) in experiment [3]; above 512 mg/L in experiment [5]; 0.25 mg/L (≈ 0.481 µM) in experiment [6].

In the case of `CO/N=C(\C(=O)N[C@@H]1C(=O)N2C(C(=O)[O-])=C(C[n+]3ccn4ncccc43)CS[C@H]12)c1nsc(N)n1` [CEFOZOPRAN], the MIC in experiment [1] amounted to 16 mg/L (≈ 31 µM); in experiment [2], 64 mg/L; in experiment [3] it was 0.016 mg/L (≈ 0.031 µM); in experiment [5], 256 mg/L (≈ 497 µM); in experiment [6], 0.008 mg/L (≈ 0.0155 µM).

Consider `CO/N=C(\C(=O)N[C@@H]1C(=O)N2C(C(=O)O)=C(COC(N)=O)CS[C@H]12)c1ccco1` [CEFUROXIME], for which the MIC was above 512 mg/L in experiment [1]; above 512 mg/L in experiment [2]; 2 mg/L (≈ 4.71 µM) in experiment [3]; above 512 mg/L in experiment [5]; 8 mg/L (≈ 18.9 µM) in experiment [6].

Turning to `CCN1CCN(C(=O)N[C@@H](C(=O)N[C@@H]2C(=O)N3[C@@H]2SC(C)(C)[C@@H]3C(=O)O)c2ccccc2)C(=O)C1=O` [PIPERACILLIN], the minimum inhibitory concentration (MIC) came to 4 mg/L (≈ 7.73 µM) in experiment [1]; 4 mg/L in experiment [2]; 2 mg/L (≈ 3.86 µM) in experiment [3]; 16 mg/L (≈ 30.9 µM) in experiment [5]; 0.25 mg/L (≈ 0.483 µM) in experiment [6].

Take `CO/N=C(\C(=O)N[C@@H]1C(=O)N2C(C(=O)[O-])=C(C[N+]3(C)CCCC3)CS[C@H]12)c1csc(N)n1`: the MIC in experiment [2] was 64 mg/L; in experiment [3], 0.002 mg/L (≈ 0.00416 µM); in experiment [5] it was above 512 mg/L; in experiment [6], 0.004 mg/L (≈ 0.00832 µM).
